Legend:
Assay type in all cases: functional
[1] = system: OVCAR-3; test: Growth inhibition of human OVCAR-3 cells after 48 hrs; settings: OVCAR-3, 48 h
Procedure, shortened: (§1)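 NCI ~60-line screen. Cells were grown in RPMI 1640 with 5% FBS and 2 mM L-glutamine and plated at 5000–40000 cells/well. After a 24 h preincubation, five drug concentrations from DMSO stocks were added for 48 h at 37 °C. Cells were TCA-fixed, stained with SRB and read at 515 nm. GI50 was taken from time-zero and control absorbances and reported as pGI50.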

[2] = system: HOP-62; test: Growth inhibition of human HOP62 cells after 48 hrs; settings: HOP-62, 48 h; procedure, shortened: as §1
[3] = system: KM12; test: Growth inhibition of human KM12 cells after 48 hrs; settings: KM12, 48 h; procedure, shortened: as §1
[4] = system: U-251; test: Growth inhibition of human U251 cells after 48 hrs; settings: U-251, 48 h
Procedure, shortened: (§2)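 NCI 60-line screen: cells in RPMI 1640 with 5% FBS and 2 mM L-glutamine, plated at 5000–40000 cells/well, grown 24 h (37 °C, 5% CO₂), then exposed to five 10-fold or ½-log dilutions (DMSO stock) for 48 h. Fixed with TCA (final 10% for adherent cells, 16% for suspension cells), then SRB stained with absorbance at 515 nm. GI50 from percentage growth relative to time-zero and control wells.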

[5] = system: IGROV-1; test: Growth inhibition of human IGROV1 cells after 48 hrs; settings: IGROV-1, 48 h; procedure, shortened: as §1
[6] = system: TK-10; test: Growth inhibition of human TK10 cells after 48 hrs; settings: TK-10, 48 h; procedure, shortened: as §2
[7] = system: A549; test: Growth inhibition of human A549 cells after 48 hrs; settings: A549, 48 h; procedure, shortened: as §1
[8] = system: NCI-H522; test: Growth inhibition of human NCI-H522 cells after 48 hrs; settings: NCI-H522, 48 h; procedure, shortened: as §1
[9] = system: SK-MEL-28; test: Growth inhibition of human SK-MEL28 cells after 48 hrs; settings: SK-MEL-28, 48 h; procedure, shortened: as §1
[10] = system: PC-3; test: Growth inhibition of human PC3 cells after 48 hrs; settings: PC-3, 48 h; procedure, shortened: as §1
[11] = system: LOX IMVI; test: Growth inhibition of human LOXIMVI cells after 48 hrs; procedure, shortened: as §1
[12] = system: MCF7; test: Growth inhibition of human MCF7 cells after 48 hrs; settings: MCF7, 48 h; procedure, shortened: as §1
[13] = system: NCI-H322M; test: Growth inhibition of human NCI-H322M cells after 48 hrs; procedure, shortened: as §1
[14] = system: EKVX; test: Growth inhibition of human EKVX cells after 48 hrs; procedure, shortened: as §1
[15] = Growth inhibition of human HS578T cells after 48 hrs; settings: Hs-578T; procedure, shortened: as §1
[16] = system: MDA-MB-231; test: Growth inhibition of human MDA-MB-231 cells after 48 hrs; settings: MDA-MB-231, 48 h; procedure, shortened: as §1
[17] = system: ACHN; test: Growth inhibition of human ACHN cells after 48 hrs; procedure, shortened: as §1
[18] = system: HOP-92; test: Growth inhibition of human HOP92 cells after 48 hrs; settings: HOP-92, 48 h; procedure, shortened: as §1
[19] = system: MDA-MB-435; test: Growth inhibition of human MDA-MB435 cells after 48 hrs; settings: MDA-MB-435, 48 h; procedure, shortened: as §1
[20] = system: SK-MEL-5; test: Growth inhibition of human SK-MEL5 cells after 48 hrs; settings: SK-MEL-5, 48 h; procedure, shortened: as §1
[21] = system: NCI-H226; test: Growth inhibition of human NCI-H226 cells after 48 hrs; settings: NCI-H226, 48 h; procedure, shortened: as §1
[22] = system: HCC 2998; test: Growth inhibition of human HCC2998 cells after 48 hrs; settings: HCC 2998, 48 h; procedure, shortened: as §1
[23] = system: K562; test: Growth inhibition of human K562 cells after 48 hrs; settings: K562, 48 h; procedure, shortened: as §1
[24] = system: COLO 205; test: Growth inhibition of human COLO205 cells after 48 hrs; settings: COLO 205, 48 h; procedure, shortened: as §1
[25] = system: NCI-H460; test: Growth inhibition of human NCI-H460 cells after 48 hrs; settings: NCI-H460, 48 h; procedure, shortened: as §1
[26] = system: OVCAR-8; test: Growth inhibition of human OVCAR8 cells after 48 hrs; settings: OVCAR-8, 48 h; procedure, shortened: as §1
[27] = system: RXF 393; test: Growth inhibition of human RXF393 cells after 48 hrs; settings: RXF 393, 48 h; procedure, shortened: as §1
[28] = system: SF-295; test: Growth inhibition of human SF295 cells after 48 hrs; settings: SF-295, 48 h; procedure, shortened: as §1
[29] = system: RPMI-8226; test: Growth inhibition of human RPMI8226 cells after 48 hrs; settings: RPMI-8226, 48 h; procedure, shortened: as §1
[30] = system: SF-268; test: Growth inhibition of human SF268 cells after 48 hrs; settings: SF-268, 48 h; procedure, shortened: as §1
[31] = system: MOLT-4; test: Growth inhibition of human MOLT4 cells after 48 hrs; settings: MOLT-4, 48 h; procedure, shortened: as §1
[32] = system: UACC-257; test: Growth inhibition of human UACC257 cells after 48 hrs; settings: UACC-257, 48 h; procedure, shortened: as §2
[33] = system: HCT-15; test: Growth inhibition of human HCT15 cells after 48 hrs; settings: HCT-15, 48 h; procedure, shortened: as §1
[34] = system: SNB-75; test: Growth inhibition of human SNB75 cells after 48 hrs; settings: SNB-75, 48 h; procedure, shortened: as §2
[35] = system: A498; test: Growth inhibition of human A498 cells after 48 hrs; settings: A498, 48 h; procedure, shortened: as §1
[36] = system: T47D; test: Growth inhibition of human T47D cells after 48 hrs; procedure, shortened: as §2
[37] = system: SK-OV-3; test: Growth inhibition of human SKOV3 cells after 48 hrs; settings: SK-OV-3, 48 h; procedure, shortened: as §2
[38] = system: DU-145; test: Growth inhibition of human DU145 cells after 48 hrs; settings: DU-145, 48 h; procedure, shortened: as §1
[39] = system: SW-620; test: Growth inhibition of human SW620 cells after 48 hrs; settings: SW-620, 48 h; procedure, shortened: as §2
[40] = system: HT-29; test: Growth inhibition of human HT29 cells after 48 hrs; settings: HT-29, 48 h; procedure, shortened: as §1
[41] = system: SN12C; test: Growth inhibition of human SN12C cells after 48 hrs; procedure, shortened: as §2
[42] = system: UO-31; test: Growth inhibition of human UO31 cells after 48 hrs; settings: UO-31, 48 h; procedure, shortened: as §2
[43] = system: HL-60; test: Growth inhibition of human HL60 cells after 48 hrs; settings: HL-60, 48 h; procedure, shortened: as §1
[44] = system: NCI-H23; test: Growth inhibition of human NCI-H23 cells after 48 hrs; settings: Homo sapiens, NCI-H23, 48 h; procedure, shortened: as §1
[45] = system: Malme-3M; test: Growth inhibition of human MALME3M cells after 48 hrs; procedure, shortened: as §1
[46] = system: CAKI-1; test: Growth inhibition of human CAKI1 cells after 48 hrs; settings: CAKI-1, 48 h; procedure, shortened: as §1
[47] = system: CCRF-CEM; test: Growth inhibition of human CCRF-CEM cells after 48 hrs; procedure, shortened: as §1
[48] = system: BT-549; test: Growth inhibition of human BT549 cells after 48 hrs; settings: BT-549, 48 h; procedure, shortened: as §1
[49] = system: SNB-19; test: Growth inhibition of human SNB19 cells after 48 hrs; settings: SNB-19, 48 h; procedure, shortened: as §2
[50] = system: NCI/ADR-RES; test: Growth inhibition of human NCI/ADR-RES cells after 48 hrs; procedure, shortened: as §1
[51] = system: SR; test: Growth inhibition of human SR cells after 48 hrs; procedure, shortened: as §2
[52] = system: UACC-62; test: Growth inhibition of human UACC62 cells after 48 hrs; settings: UACC-62, 48 h; procedure, shortened: as §2
[53] = system: OVCAR-5; test: Growth inhibition of human OVCAR5 cells after 48 hrs; settings: OVCAR-5, 48 h; procedure, shortened: as §1
[54] = system: HCT-116; test: Growth inhibition of human HCT116 cells after 48 hrs; settings: HCT-116, 48 h; procedure, shortened: as §1
[55] = system: M14; test: Growth inhibition of human M14 cells after 48 hrs; settings: M14, 48 h; procedure, shortened: as §1
[56] = system: SK-MEL-2; test: Growth inhibition of human SK-MEL2 cells after 48 hrs; settings: SK-MEL-2, 48 h; procedure, shortened: as §1
[57] = system: 786-0; test: Growth inhibition of human 786-0 cells after 48 hrs; settings: 786-0, 48 h; procedure, shortened: as §1
[58] = system: OVCAR-4; test: Growth inhibition of human OVCAR4 cells after 48 hrs; settings: OVCAR-4, 48 h; procedure, shortened: as §1
[59] = system: SF-539; test: Growth inhibition of human SF539 cells after 48 hrs; settings: SF-539, 48 h; procedure, shortened: as §1

Structure (SMILES): Cn1c2ccccc2c2c(=O)n(CCCC(=O)N(C(=O)NC3CCCCC3)C3CCCCC3)c3c(-c4ccccc4)nnn3c21
- GI50 [1]: > 100 µM
- GI50 [2]: > 100 µM
- GI50 [3]: > 100 µM
- GI50 [4]: > 100 µM
- GI50 [5]: 15.5 µM
- GI50 [6]: > 100 µM
- GI50 [7]: > 100 µM
- GI50 [8]: 69.2 µM
- GI50 [9]: > 100 µM
- GI50 [10]: > 100 µM
- GI50 [11]: > 100 µM
- GI50 [12]: 64.6 µM
- GI50 [13]: > 100 µM
- GI50 [14]: > 100 µM
- GI50 [15]: > 100 µM
- GI50 [16]: 72.4 µM
- GI50 [17]: > 100 µM
- GI50 [18]: > 100 µM
- GI50 [19]: > 100 µM
- GI50 [20]: > 100 µM
- GI50 [21]: > 100 µM
- GI50 [22]: > 100 µM
- GI50 [23]: > 100 µM
- GI50 [24]: > 100 µM
- GI50 [25]: > 100 µM
- GI50 [26]: > 100 µM
- GI50 [27]: 63.1 µM
- GI50 [28]: 79.4 µM
- GI50 [29]: > 100 µM
- GI50 [30]: 97.7 µM
- GI50 [31]: > 100 µM
- GI50 [32]: > 100 µM
- GI50 [33]: > 100 µM
- GI50 [34]: 44.7 µM
- GI50 [35]: 66.1 µM
- GI50 [36]: 56.2 µM
- GI50 [37]: > 100 µM
- GI50 [38]: > 100 µM
- GI50 [39]: > 100 µM
- GI50 [40]: > 100 µM
- GI50 [41]: > 100 µM
- GI50 [42]: > 100 µM
- GI50 [43]: > 100 µM
- GI50 [44]: > 100 µM
- GI50 [45]: > 100 µM
- GI50 [46]: > 100 µM
- GI50 [47]: > 100 µM
- GI50 [48]: 72.4 µM
- GI50 [49]: > 100 µM
- GI50 [50]: 95.5 µM
- GI50 [51]: > 100 µM
- GI50 [52]: > 100 µM
- GI50 [53]: > 100 µM
- GI50 [54]: 91.2 µM
- GI50 [55]: > 100 µM
- GI50 [56]: > 100 µM
- GI50 [57]: > 100 µM
- GI50 [58]: 38 µM
- GI50 [59]: 38 µM

From ChEMBL document CHEMBL1142436, “Design and synthesis of 4-substituted indolo[3,2-e][1,2,3]triazolo[1,5-a]pyrimidine derivatives with antitumor activity” (2008)
